According to ChEMBL document CHEMBL3352472, “Discovery of 4-aryl-7-hydroxyindoline-based P2Y1 antagonists as novel antiplatelet agents” (J Med Chem, 2014):
Converted amounts (≈) assume the structure as drawn. Blank lines part the entries; values can stand above or below the compound they belong to. The source made the active and inactive calls. The rule behind the calls is not given here.

Tests used:
Oryctolagus cuniculus [1] = assay: Antithrombotic activity in rabbit model of electrically-induced carotid artery thrombosis assessed as reduction in thrombus formation dosed 30 mins before electrical stimulation; assay type: functional, organism-based
Oryctolagus cuniculus [2] = assay: Induction of bleeding time in rabbit model of electrically-induced carotid artery thrombosis at 80% antithrombotic dose administered 30 mins before electrical stimulation (reference value: 1 +/- 0.05); assay type: organism-based; details: in vivo, 0.5 h
hERG (KCNH2) = hERG (KCNH2) (Homo sapiens, UniProt Q12809); assay: Inhibition of human ERG at 1 uM by patch clamp assay
Chain of hERG (KCNH2) (Q12809 whole entry): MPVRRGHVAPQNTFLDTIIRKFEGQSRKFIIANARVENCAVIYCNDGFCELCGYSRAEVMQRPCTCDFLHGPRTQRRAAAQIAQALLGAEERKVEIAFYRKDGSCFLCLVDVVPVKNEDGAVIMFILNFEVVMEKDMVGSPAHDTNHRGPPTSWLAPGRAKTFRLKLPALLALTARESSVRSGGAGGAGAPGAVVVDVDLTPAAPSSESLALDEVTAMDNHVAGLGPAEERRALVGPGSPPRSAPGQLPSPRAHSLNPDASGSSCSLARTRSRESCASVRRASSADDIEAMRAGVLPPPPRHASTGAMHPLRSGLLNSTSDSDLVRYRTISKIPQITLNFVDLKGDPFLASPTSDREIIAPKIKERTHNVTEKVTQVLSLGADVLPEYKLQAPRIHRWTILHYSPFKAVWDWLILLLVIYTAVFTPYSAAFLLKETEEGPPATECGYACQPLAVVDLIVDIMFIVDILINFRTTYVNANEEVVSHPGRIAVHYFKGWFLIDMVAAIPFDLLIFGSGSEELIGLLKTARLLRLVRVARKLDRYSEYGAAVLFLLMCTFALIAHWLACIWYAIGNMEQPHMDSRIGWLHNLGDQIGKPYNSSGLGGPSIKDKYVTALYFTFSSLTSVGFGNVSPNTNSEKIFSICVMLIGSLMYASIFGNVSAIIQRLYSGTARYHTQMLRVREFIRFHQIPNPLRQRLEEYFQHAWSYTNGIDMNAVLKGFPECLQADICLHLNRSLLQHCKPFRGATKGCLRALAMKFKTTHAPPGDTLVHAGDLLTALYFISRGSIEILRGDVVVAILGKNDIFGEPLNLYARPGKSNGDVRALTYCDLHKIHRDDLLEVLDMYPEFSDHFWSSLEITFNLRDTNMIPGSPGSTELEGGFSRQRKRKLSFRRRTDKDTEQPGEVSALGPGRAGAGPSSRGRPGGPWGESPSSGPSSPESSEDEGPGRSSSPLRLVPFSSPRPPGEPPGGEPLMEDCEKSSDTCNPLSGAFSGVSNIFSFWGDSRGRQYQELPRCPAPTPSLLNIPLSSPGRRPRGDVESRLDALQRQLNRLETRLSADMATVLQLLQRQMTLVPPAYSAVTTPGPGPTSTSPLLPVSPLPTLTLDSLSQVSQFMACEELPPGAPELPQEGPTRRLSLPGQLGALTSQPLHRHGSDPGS

P2Y purinoceptor 2 = P2Y purinoceptor 2 (Homo sapiens, UniProt P41231); assay: Antagonist activity at P2Y2 receptor (unknown origin)
Chain of P2Y purinoceptor 2 (P41231 whole entry): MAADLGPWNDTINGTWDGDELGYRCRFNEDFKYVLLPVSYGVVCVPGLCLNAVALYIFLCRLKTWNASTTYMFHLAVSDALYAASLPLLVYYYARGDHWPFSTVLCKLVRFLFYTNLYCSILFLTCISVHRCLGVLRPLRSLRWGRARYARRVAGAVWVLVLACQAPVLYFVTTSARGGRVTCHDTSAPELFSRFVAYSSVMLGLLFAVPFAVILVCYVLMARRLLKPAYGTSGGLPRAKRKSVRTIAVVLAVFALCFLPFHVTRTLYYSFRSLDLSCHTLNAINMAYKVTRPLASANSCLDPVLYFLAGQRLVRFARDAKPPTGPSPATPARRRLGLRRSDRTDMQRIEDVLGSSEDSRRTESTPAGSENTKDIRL

P2Y purinoceptor 12 = P2Y purinoceptor 12 (Homo sapiens, UniProt Q9H244); assay: Antagonist activity at P2Y12 receptor (unknown origin)
Chain of P2Y purinoceptor 12 (Q9H244 whole entry): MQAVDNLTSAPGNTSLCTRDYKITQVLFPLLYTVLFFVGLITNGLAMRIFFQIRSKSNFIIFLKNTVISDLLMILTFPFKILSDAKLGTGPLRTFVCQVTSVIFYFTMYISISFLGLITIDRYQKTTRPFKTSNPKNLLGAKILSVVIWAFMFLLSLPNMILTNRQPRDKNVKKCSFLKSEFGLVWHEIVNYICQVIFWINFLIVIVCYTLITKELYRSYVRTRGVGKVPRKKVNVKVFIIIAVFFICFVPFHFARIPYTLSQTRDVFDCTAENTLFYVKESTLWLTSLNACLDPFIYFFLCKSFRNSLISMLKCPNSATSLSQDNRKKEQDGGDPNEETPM

[3] = Aqueous solubility of the compound at pH 3 using compound in amorphous solid form; assay type: physicochemical; details: buffer
Oryctolagus cuniculus [4] = assay: Induction of bleeding time in rabbit model of electrically-induced carotid artery thrombosis administered 30 mins before electrical stimulation; assay type: organism-based; details: in vivo, 0.5 h
Method in brief: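 Rabbits received an iv bolus plus continuous infusion (0.003 + 0.01 up to 0.3 + 1 mg/kg + mg·kg−1·h−1), started 30 min before carotid electrical stimulation and maintained throughout. Vehicle was 10% DMAc/2.5% PVP-K12/1% Pluronic F-108/D5W. Bleeding time was recorded up to 20 min after cuticle incision and expressed as fold of vehicle; mean ± SEM, n = 5–8 per group.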

P2Y purinoceptor 1 [5] = biological target: T1, P2Y purinoceptor 1 (Homo sapiens, UniProt P47900); assay: Antagonist activity at P2Y1 receptor in washed human platelets assessed as 1 uM 2-methylthio-ADP-induced calcium flux by FLIPR assay; assay type: functional
T1 sequence (P47900 whole entry): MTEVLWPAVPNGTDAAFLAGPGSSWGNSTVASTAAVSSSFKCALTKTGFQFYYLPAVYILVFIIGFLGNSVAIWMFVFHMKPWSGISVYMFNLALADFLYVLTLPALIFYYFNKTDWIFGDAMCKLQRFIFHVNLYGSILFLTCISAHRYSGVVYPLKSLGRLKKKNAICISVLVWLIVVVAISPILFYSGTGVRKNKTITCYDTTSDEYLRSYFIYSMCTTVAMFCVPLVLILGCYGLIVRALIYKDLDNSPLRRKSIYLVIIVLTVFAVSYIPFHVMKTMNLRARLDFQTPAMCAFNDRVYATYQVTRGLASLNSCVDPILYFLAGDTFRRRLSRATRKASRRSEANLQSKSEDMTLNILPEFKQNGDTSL

[6] = Metabolic stability in human liver microsomes assessed as compound remaining at 0.5 uM after 10 mins; assay type: ADME; details: read-out: Stability
Method in brief: (§1)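 Compound at 0.5 μM incubated 10 min with 1 mg/mL human, rat or mouse liver microsomes; percentage of parent remaining reported.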

[7] = Metabolic stability in rat liver microsomes assessed as compound remaining at 0.5 uM after 10 mins; assay type: ADME; details: read-out: Stability; method in brief: as §1
[8] = Metabolic stability in mouse liver microsomes assessed as compound remaining at 0.5 uM after 10 mins; assay type: ADME; details: read-out: Stability; method in brief: as §1
[9] = Clearance in rat at 0.5 mg/kg by cassette dosing method; assay type: ADME, organism-based; design: dose 0.5 mg/kg; details: in vivo
[10] = Volume of distribution at steady state in rat at 0.5 mg/kg by cassette dosing method; assay type: ADME, organism-based; design: dose 0.5 mg/kg; details: in vivo, read-out: Vdss
[11] = Oral bioavailability in rat at 0.5 mg/kg by cassette dosing method; assay type: ADME, organism-based; details: in vivo
[12] = Antagonist activity at P2Y1 receptor in platelet-enriched rabbit plasma assessed as 10 uM ADP-induced platelet aggregation preincubated for 1 min followed by ADP induction measured at 5 mins by aggregometric analysis; assay type: cell-free; details: Oryctolagus cuniculus
P2Y purinoceptor 1 [13] = biological target: T1, P2Y purinoceptor 1; assay: Antagonist activity at P2Y1 receptor in platelet-enriched human plasma assessed as 10 uM ADP-induced platelet aggregation at 40 uM preincubated for 1 min followed by ADP induction measured at 5 mins by aggregometric analysis; assay type: cell-free
Oryctolagus cuniculus [14] = assay: Induction of bleeding time in rabbit model of electrically-induced carotid artery thrombosis at 0.1 mg/kg, iv + 0.033 mg/kg/hr, iv dosed 30 mins before electrical stimulation (reference value: 1 +/- 0.05); assay type: organism-based; details: in vivo, 0.5 h
Oryctolagus cuniculus [15] = assay: Induction of bleeding time in rabbit model of electrically-induced carotid artery thrombosis at 0.3 mg/kg, iv + 1 mg/kg/hr, iv dosed 30 mins before electrical stimulation (reference value: 1 +/- 0.05); assay type: organism-based; details: in vivo, 0.5 h
Oryctolagus cuniculus [16] = assay: Induction of bleeding time in rabbit model of electrically-induced carotid artery thrombosis at 90% antithrombotic dose administered 30 mins before electrical stimulation (reference value: 1 +/- 0.05); assay type: organism-based; details: in vivo, 0.5 h
[17] = Aqueous solubility of the compound; assay type: physicochemical; details: buffer
Method in brief: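 Amorphous solid; solubility measured at pH 3.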

[18] = Clearance in rat at 0.5 mg/kg, iv by discrete dosing method; assay type: ADME, organism-based; design: dose 0.5 mg/kg, route intravenous; details: in vivo
Method in brief: (§2)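 Discrete rat PK; 0.5 mg/kg iv given in solution in DMAc/cremophor/EtOH/water (10/10/10/70).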

[19] = Volume of distribution in rat at 0.5 mg/kg, iv by discrete dosing method; assay type: ADME, organism-based; design: dose 0.5 mg/kg, route intravenous; details: in vivo; method in brief: as §2
[20] = Half life in rat at 0.5 mg/kg, iv by discrete dosing method; assay type: ADME, organism-based; design: dose 0.5 mg/kg, route intravenous; details: in vivo; method in brief: as §2
[21] = Oral bioavailability in rat at 15 mg/kg by discrete dosing method; assay type: ADME, organism-based; details: in vivo
Method in brief: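 Discrete rat PK; 15 mg/kg oral and 0.5 mg/kg iv, both in solution in DMAc/cremophor/EtOH/water (10/10/10/70).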

Oryctolagus cuniculus [22] = assay: Antithrombotic activity in rabbit model of electrically-induced carotid artery thrombosis assessed as reduction in thrombus formation at 0.003 mg/kg, iv + 0.01 mg/kg/hr, iv dosed 30 mins before electrical stimulation (reference value: 3 +/- 2%); assay type: functional
Oryctolagus cuniculus [23] = assay: Antithrombotic activity in rabbit model of electrically-induced carotid artery thrombosis assessed as reduction in thrombus formation at 0.01 mg/kg, iv + 0.033 mg/kg/hr, iv dosed 30 mins before electrical stimulation (reference value: 3 +/- 2%); assay type: functional
Oryctolagus cuniculus [24] = assay: Antithrombotic activity in rabbit model of electrically-induced carotid artery thrombosis assessed as reduction in thrombus formation at 0.03 mg/kg, iv + 0.1 mg/kg/hr, iv dosed 30 mins before electrical stimulation (reference value: 3 +/- 2%); assay type: functional
Oryctolagus cuniculus [25] = assay: Antithrombotic activity in rabbit model of electrically-induced carotid artery thrombosis assessed as reduction in thrombus formation at 0.1 mg/kg, iv + 0.033 mg/kg/hr, iv dosed 30 mins before electrical stimulation (reference value: 3 +/- 2%); assay type: functional
Oryctolagus cuniculus [26] = assay: Antithrombotic activity in rabbit model of electrically-induced carotid artery thrombosis assessed as reduction in thrombus formation at 0.3 mg/kg, iv + 1 mg/kg/hr, iv dosed 30 mins before electrical stimulation (reference value: 3 +/- 2%); assay type: functional
Oryctolagus cuniculus [27] = assay: Induction of bleeding time in rabbit model of electrically-induced carotid artery thrombosis at 0.003 mg/kg, iv + 0.01 mg/kg/hr, iv dosed 30 mins before electrical stimulation (reference value: 1 +/- 0.05); assay type: organism-based; details: in vivo, 0.5 h
Oryctolagus cuniculus [28] = assay: Induction of bleeding time in rabbit model of electrically-induced carotid artery thrombosis at 0.01 mg/kg, iv + 0.033 mg/kg/hr, iv dosed 30 mins before electrical stimulation (reference value: 1 +/- 0.05); assay type: organism-based; details: in vivo, 0.5 h
Oryctolagus cuniculus [29] = assay: Induction of bleeding time in rabbit model of electrically-induced carotid artery thrombosis at 0.03 mg/kg, iv + 0.1 mg/kg/hr, iv dosed 30 mins before electrical stimulation (reference value: 1 +/- 0.05); assay type: organism-based; details: in vivo, 0.5 h

Structure (SMILES): CC(C)(C)CN1CCC2(CC1)CN(c1ccccc1NC(=O)Nc1nc3ccc(Cl)nc3s1)c1c(O)cc(F)c(-c3ccc(F)cc3)c12
inhibition (Oryctolagus cuniculus [1]): Active
inhibition at 1 µM (hERG (KCNH2)): 96%
IC50 (P2Y purinoceptor 2): > 10000 nM
IC50 (P2Y purinoceptor 12): > 10000 nM
solubility [3]: 3 µg/mL (≈ 4.35 µM)
Activity (Oryctolagus cuniculus [4]): Non-toxic
IC50 (P2Y purinoceptor 1 [5]): 0.12 nM
remaining at 10 min, 0.5 µM [6]: 100%
remaining at 10 min, 0.5 µM [7]: 93%
remaining at 10 min, 0.5 µM [8]: 100%
clearance [9]: 4 mL/min/kg
Vd [10]: 2.1 L/kg
bioavailability [11]: 30%
IC50 [12]: 590 nM

Structure (SMILES): CC(C)(C)CN1CCC2(CC1)CN(c1ccccc1NC(=O)Nc1nc3ccc(Cl)nc3s1)c1c(O)ccc(Cl)c12
inhibition at 1 µM (hERG (KCNH2)): 57%
remaining at 10 min, 0.5 µM [8]: 84%
clearance [9]: 10.4 mL/min/kg
Vd [10]: 5.4 L/kg

Structure (SMILES): COC(=O)[C@H](c1ccccc1Cl)N1CCc2sccc2C1 [CLOPIDOGREL]
inhibition (Oryctolagus cuniculus [1]): Active
fold change (FC) (Oryctolagus cuniculus [2]): 6

Structure (SMILES): CC1(C)CN(c2ccccc2NC(=O)Nc2ccc(OC(F)(F)F)cc2)c2c(O)cc(F)c(-c3ccc(Cl)cc3)c21
fold change (FC) (Oryctolagus cuniculus [14]): 3.7
fold change (FC) (Oryctolagus cuniculus [15]): 4.7
fold change (FC) (Oryctolagus cuniculus [16]): 4.7
solubility [17]: < 1 µg/mL
IC50 (P2Y purinoceptor 1 [5]): 1.06 nM
remaining at 10 min, 0.5 µM [6]: 83%
remaining at 10 min, 0.5 µM [7]: 90%
remaining at 10 min, 0.5 µM [8]: 79%
clearance [18]: 1.3 mL/min/kg
Vd [19]: 0.4 L/kg
half-life [20]: 12 h
bioavailability [21]: 10%
IC50 [12]: 87 nM
inhibition (INH) (Oryctolagus cuniculus [22]): 22%
inhibition (INH) (Oryctolagus cuniculus [23]): 46%
inhibition (INH) (Oryctolagus cuniculus [24]): 50%
inhibition (INH) (Oryctolagus cuniculus [25]): 72%
inhibition (INH) (Oryctolagus cuniculus [26]): 95%
fold change (FC) (Oryctolagus cuniculus [27]): 1.1
fold change (FC) (Oryctolagus cuniculus [28]): 1.4
fold change (FC) (Oryctolagus cuniculus [29]): 2.7

Further lines, with some results ahead:

fold change (FC) (Oryctolagus cuniculus [2]): 6
Structure (SMILES): CC(=O)Oc1cc2c(s1)CCN(C(C(=O)C1CC1)c1ccccc1F)C2 (configuration not stated)
inhibition (Oryctolagus cuniculus [1]): Active

inhibition (P2Y purinoceptor 1 [13]): 46%
remaining at 10 min, 0.5 µM [6]: 16%
remaining at 10 min, 0.5 µM [7]: 5%
remaining at 10 min, 0.5 µM [8]: 16%
Structure (SMILES): CNC(=O)C1(C)CN(c2ccccc2NC(=O)Nc2nc3ccc(F)cc3s2)c2c(O)ccc(Cl)c21 (configuration not stated)
